Source: ChEMBL document CHEMBL4393718, “Synthesis, biological evaluation and computational study of novel isoniazid containing 4H-Pyrimido[2,1-b]benzothiazoles derivatives” (2019)
Converted amounts (≈) assume the structure as drawn.

Key:
Assay type in all cases: functional
[1] = system: Mycobacterium tuberculosis; assay: Antitubercular activity against Mycobacterium tuberculosis H37Rv assessed as reduction in viable colony forming unit at 1000 ug/ml incubated for 42 days by Lowensteine-Jensen method relative to control
Procedure, shortened: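 H37Rv cultured on Lowenstein-Jensen medium with compound or untreated control; colony forming units counted on the L-J medium. Percent inhibition = (Cc − Ct)/Cc × 100, where c is control and t is test.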

[2] = system: Mycobacterium tuberculosis; assay: Antitubercular activity against Mycobacterium tuberculosis H37Rv assessed as viable colony forming unit at 1000 ug/ml incubated for 42 days by Lowensteine-Jensen method (reference value: 123 CFU)
[3] = system: Mycobacterium tuberculosis; assay: Antitubercular activity against Mycobacterium tuberculosis H37Rv incubated for 42 days by Lowensteine-Jensen method
Bacillus cereus [4] = assay: Activity index, ratio of IZ for test compound to IZ for streptomycin for antimicrobial activity against Bacillus cereus MTCC 8558 incubated for 24 hrs by well diffusion method
Procedure, shortened: (§1)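 Well diffusion on nutrient agar plates. The activity index is the mean inhibition zone of the derivative divided by the inhibition zone of the standard antibiotic.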

Klebsiella aerogenes [5] = assay: Antimicrobial activity against Enterobacter aerogenes MTCC 8558 incubated for 24 hrs by well diffusion method
Procedure, shortened: (§2)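 Well diffusion assay on nutrient agar plates. The read-out is the mean inhibition zone diameter in mm.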

Escherichia coli [6] = assay: Activity index, ratio of IZ for test compound to IZ for streptomycin for antimicrobial activity against Escherichia coli MTCC 1610 incubated for 24 hrs by well diffusion method; procedure, shortened: as §1
Klebsiella aerogenes [7] = assay: Activity index, ratio of IZ for test compound to IZ for streptomycin for antimicrobial activity against Enterobacter aerogenes MTCC 8558 incubated for 24 hrs by well diffusion method; procedure, shortened: as §1
Escherichia coli [8] = assay: Antimicrobial activity against Escherichia coli MTCC 1610 incubated for 24 hrs by well diffusion method; procedure, shortened: as §2
Micrococcus luteus [9] = assay: Antimicrobial activity against Micrococcus luteus MTCC 11948 incubated for 24 hrs by well diffusion method; procedure, shortened: as §2
Micrococcus luteus [10] = assay: Activity index, ratio of IZ for test compound to IZ for streptomycin for antimicrobial activity against Micrococcus luteus MTCC 11948 incubated for 24 hrs by well diffusion method; procedure, shortened: as §1
Bacillus cereus [11] = assay: Antimicrobial activity against Bacillus cereus MTCC 8558 incubated for 24 hrs by well diffusion method; procedure, shortened: as §2

Compound | inhibition at 1000 µg/mL [1] [%] | Activity [2] [CFU] | MIC [3] [µg/mL] | Activity_index (Bacillus cereus [4]) | inhibition zone (IZ) (Klebsiella aerogenes [5]) [mm] | Activity_index (Escherichia coli [6]) | Activity_index (Klebsiella aerogenes [7]) | inhibition zone (IZ) (Escherichia coli [8]) [mm] | inhibition zone (IZ) (Micrococcus luteus [9]) [mm] | Activity_index (Micrococcus luteus [10]) | inhibition zone (IZ) (Bacillus cereus [11]) [mm]
NNC(=O)c1ccncc1 [ISONIAZID] | 99.2 | 1 | 0.2 (≈ 1.46 µM) | – | – | – | – | – | – | – | –
CC1=C(C(=O)NNC(=O)c2ccncc2)C(c2ccccn2)N2C(=N1)Sc1cccc(Cl)c12 (stereo unspecified) | 81.3 | 23 | 50 (≈ 105 µM) | 0.667 | 18 | 0.917 | 0.75 | 22 | 17 | 0.708 | 16
CC1=C(C(=O)NNC(=O)c2ccncc2)C(c2ccccn2)N2C(=N1)Sc1cc(O)ccc12 (stereo unspecified) | 68.3 | 39 | 100 (≈ 218 µM) | 1 | 20 | 1 | 0.833 | 24 | 16 | 0.667 | 24
CC1=C(C(=O)NNC(=O)c2ccncc2)C(c2ccccn2)N2C(=N1)Sc1ccccc12 (stereo unspecified) | 69.9 | 37 | 125 (≈ 282 µM) | 0.917 | 19 | 0.542 | 0.792 | 13 | 20 | 0.833 | 22
CC1=C(C(=O)NNC(=O)c2ccncc2)C(c2ccccn2)N2C(=N1)Sc1cc([N+](=O)[O-])ccc12 (stereo unspecified) | 56.9 | 53 | 250 (≈ 513 µM) | 1 | 17 | 0.667 | 0.708 | 16 | 14 | 0.583 | 24
CC1=C(C(=O)NNC(=O)c2ccncc2)C(c2ccccn2)N2C(=N1)Sc1cc(Cl)ccc12 (stereo unspecified) | 71.5 | 35 | 125 (≈ 262 µM) | 0.708 | 16 | 0.75 | 0.667 | 18 | 16 | 0.667 | 17
CC1=C(C(=O)NNC(=O)c2ccncc2)C(c2ccccn2)N2C(=N1)Sc1cc(F)ccc12 (stereo unspecified) | 80.5 | 24 | 25 (≈ 54.3 µM) | 0.5 | 19 | 1 | 0.792 | 24 | 19 | 0.792 | 12
CC1=C(C(=O)NNC(=O)c2ccncc2)C(c2ccccn2)N2C(=N1)Sc1cc(C)ccc12 (stereo unspecified) | 54.5 | 56 | 500 (≈ 1100 µM) | 0.792 | 15 | 0.875 | 0.625 | 21 | 19 | 0.792 | 19
COc1cccc2c1N1C(=NC(C)=C(C(=O)NNC(=O)c3ccncc3)C1c1ccccn1)S2 (stereo unspecified) | 50.4 | 61 | 125 (≈ 265 µM) | 1.083 | 23 | 0.708 | 0.958 | 17 | 17 | 0.708 | 26
COc1ccc2c(c1)SC1=NC(C)=C(C(=O)NNC(=O)c3ccncc3)C(c3ccccn3)N12 (stereo unspecified) | 49.6 | 62 | 500 (≈ 1060 µM) | 0.625 | 22 | 0.625 | 0.917 | 15 | 22 | 0.917 | 15
CC1=C(C(=O)NNC(=O)c2ccncc2)C(c2ccccn2)N2C(=N1)Sc1cc(Br)ccc12 (stereo unspecified) | 73.2 | 33 | 62.5 (≈ 120 µM) | 0.75 | 20 | 0.792 | 0.833 | 19 | 15 | 0.625 | 18
CC1=C(C(=O)NNC(=O)c2ccncc2)C(c2ccccn2)N2C(=N1)Sc1cc(C)c(C)cc12 (stereo unspecified) | 82.1 | 22 | 12.5 (≈ 26.6 µM) | 0.792 | 19 | 0.625 | 0.792 | 15 | 19 | 0.792 | 19
CN[C@@H]1[C@H](O[C@H]2[C@H](O[C@H]3[C@H](O)[C@@H](O)[C@H](N=C(N)N)[C@@H](O)[C@@H]3N=C(N)N)O[C@@H](C)[C@]2(O)C=O)O[C@@H](CO)[C@H](O)[C@H]1O [STREPTOMYCIN] | – | – | – | – | 24 | – | – | 24 | 24 | – | 24
CCOc1ccc2c(c1)SC1=NC(C)=C(C(=O)NNC(=O)c3ccncc3)C(c3ccccn3)N12 (stereo unspecified) | 63.4 | 45 | 62.5 (≈ 128 µM) | 0.75 | 25 | 0.542 | 1.042 | 13 | 23 | 0.958 | 18
CC1=C(C(=O)NNC(=O)c2ccncc2)C(c2ccccn2)N2C(=N1)Sc1cc(OC(F)(F)F)ccc12 (stereo unspecified) | 79.7 | 25 | 6.25 (≈ 11.9 µM) | 0.792 | 22 | 0.792 | 0.917 | 19 | 18 | 0.75 | 19
CC1=C(C(=O)NNC(=O)c2ccncc2)C(c2ccccn2)N2C(=N1)Sc1cccc(C)c12 (stereo unspecified) | 47.1 | 65 | 1000 (≈ 2190 µM) | 0.958 | 23 | 0.708 | 0.958 | 17 | 23 | 0.958 | 23
